In brackets after ≈: the same amount, converted by molar mass. Activity calls are given as the source filed them. The calls are words filed in the database; no cut-off is given here. Peptide text beside a SMILES is read from it. * marks the point of attachment. Boc = CC(C)(C)OC(=O)*; NHBn = c1ccc(CN*)cc1
Assays:
Pichia kudriavzevii = assay: Antifungal activity against Candida krusei by CLSI method; assay type: functional, organism-based
[1] = Selectivity index, ratio of cytotoxicity for human KB cells to IC50 for Cryptococcus neoformans ATCC 90113; assay type: toxicity, cell-based; settings: read-out: Selectivity Index
[2] = Selectivity index, ratio of cytotoxicity for African green monkey Vero cells to IC50 for Cryptococcus neoformans ATCC 90113; assay type: toxicity, cell-based; settings: read-out: Selectivity Index
Cryptococcus neoformans = assay: Antifungal activity against Cryptococcus neoformans ATCC 90113 after 70 to 74 hrs by CLSI method; assay type: functional, organism-based; settings: for IC50 / MIC: Cryptococcus neoformans, ATCC 90113
In short: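 Growth inhibition of C. neoformans per the CLSI protocol. […] MIC is the lowest test concentration with no detectable growth. MFC is the lowest concentration killing 100% of the organism.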

[3] = Selectivity index, ratio of cytotoxicity for pig LLC-PK1 cells to IC50 for Cryptococcus neoformans ATCC 90113; assay type: toxicity, cell-based; settings: read-out: Selectivity Index
KB = assay: Cytotoxicity against human KB cells assessed as cell viability after 48 hrs by neutral red uptake assay; assay type: cell-based
In short: (§1)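 Neutral red uptake assay in human cancer lines SK-MEL, KB, BT-549 and SK-OV-3 and in noncancerous mammalian kidney cells VERO and LLC-PK1. The highest tested concentration was 10 μg/mL.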

[4] = Selectivity index, ratio of cytotoxicity for human SK-MEL cells to IC50 for Cryptococcus neoformans ATCC 90113; assay type: toxicity, cell-based; settings: read-out: Selectivity Index
[5] = Selectivity index, ratio of cytotoxicity for human SKOV3 cells to IC50 for Cryptococcus neoformans ATCC 90113; assay type: toxicity, cell-based, SK-OV-3; settings: read-out: Selectivity Index
SK-OV-3 = assay: Cytotoxicity against human SKOV3 cells assessed as cell viability after 48 hrs by neutral red uptake assay; assay type: cell-based; settings: sk-ov-3, 48 h; in short: as §1
Nakaseomyces glabratus = assay: Antifungal activity against Candida glabrata by CLSI method; assay type: functional, organism-based
SK-MEL = assay: Cytotoxicity against human SK-MEL cells assessed as cell viability after 48 hrs by neutral red uptake assay; assay type: cell-based; in short: as §1
BT-549 = assay: Cytotoxicity against human BT549 cells assessed as cell viability after 48 hrs by neutral red uptake assay; assay type: cell-based; settings: bt-549, 48 h; in short: as §1
LLC-PK1 = assay: Cytotoxicity against pig LLC-PK1 cells assessed as cell viability after 48 hrs by neutral red uptake assay; assay type: cell-based, Sus scrofa; settings: llc-pk1, 48 h; in short: as §1
Vero = assay: Cytotoxicity against African green monkey Vero cells assessed as cell viability after 48 hrs by neutral red uptake assay; assay type: cell-based; settings: chlorocebus sabaeus; in short: as §1
Escherichia coli = assay: Antibacterial activity against Escherichia coli ATCC 35218 after 16 to 20 hrs by CLSI method; assay type: functional, organism-based
Candida albicans = assay: Antifungal activity against Candida albicans by CLSI method; assay type: functional, organism-based
Aspergillus fumigatus = assay: Antifungal activity against Aspergillus fumigatus by CLSI method; assay type: functional, organism-based
[6] = Selectivity index, ratio of cytotoxicity for human BT549 cells to IC50 for Cryptococcus neoformans ATCC 90113; assay type: toxicity, cell-based, BT-549; settings: read-out: Selectivity Index
[7] = Retention time of the compound by reverse phase HPLC analysis; assay type: physicochemical
In short: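 Reverse-phase HPLC on a C-18 column (25 cm × 4.6 mm, 5 μM) at 1 mL/min over 40 min. The gradient ran 85−5% with A = 0.1% TFA in H2O and B = 0.1% TFA in CH3CN. Detection was at 220 nm.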

Row | SMILES | IC50 (Cryptococcus neoformans) [µg/mL] | MIC (Cryptococcus neoformans) [µg/mL] | Activity (Pichia kudriavzevii) | selectivity ratio [1] | selectivity ratio [2] | MFC100 (Cryptococcus neoformans) [µg/mL] | selectivity ratio [3] | Activity (KB) [µg/mL] | selectivity ratio [4] | selectivity ratio [5] | Activity (SK-OV-3) [µg/mL] | Activity (Nakaseomyces glabratus) | Activity (SK-MEL) [µg/mL] | Activity (BT-549) [µg/mL] | Activity (LLC-PK1) [µg/mL] | Activity (Vero) [µg/mL] | Activity (Escherichia coli) | Activity (Candida albicans) | Activity (Aspergillus fumigatus) | selectivity ratio [6] | further results
1 | CC(C)(C)OC(=O)N[C@@H](CCCNC(=N)N)C(=O)N[C@@H](Cc1c[nH]c(-c2ccccc2)n1)C(=O)N[C@@H](CCCNC(=N)N)C(=O)NCc1ccccc1 | 0.67 (≈ 0.914 µM) | 1.25 (≈ 1.71 µM) | inactive | > 14.9 | > 14.9 | 1.25 (≈ 1.71 µM) | > 14.9 | > 10 | > 14.9 | > 14.9 | > 10 | inactive | > 10 | > 10 | > 10 | > 10 | inactive | inactive | inactive | > 14.9 | Retention_time [7]: 17.63 min
2 | COC(=O)[C@H](CCCNC(=N)N)NC(=O)[C@H](Cc1c[nH]c(-c2ccc(OC)cc2)n1)NC(=O)[C@@H](N)CCCNC(=N)N | 3.93 (≈ 6.69 µM) | 5 (≈ 8.51 µM) | inactive | > 2.5 | > 2.5 | 5 (≈ 8.51 µM) | > 2.5 | > 10 | > 2.5 | > 2.5 | > 10 | inactive | > 10 | > 10 | > 10 | > 10 | inactive | inactive | inactive | > 2.5 | –

Further molecules by falling MIC (Cryptococcus neoformans), results first:

Row | IC50 (Cryptococcus neoformans) [µg/mL] | MIC (Cryptococcus neoformans) [µg/mL] | SMILES | Activity (Pichia kudriavzevii) | selectivity ratio [1] | selectivity ratio [2] | MFC100 (Cryptococcus neoformans) [µg/mL] | selectivity ratio [3] | Activity (KB) [µg/mL] | selectivity ratio [4] | selectivity ratio [5] | Activity (SK-OV-3) [µg/mL] | Activity (Nakaseomyces glabratus) | Activity (SK-MEL) [µg/mL] | Activity (BT-549) [µg/mL] | Activity (LLC-PK1) [µg/mL] | Activity (Vero) [µg/mL] | Activity (Escherichia coli) | Activity (Candida albicans) | Activity (Aspergillus fumigatus) | selectivity ratio [6] | further results
3 | 5.35 (≈ 8.15 µM) | 10 (≈ 15.2 µM) | CC(C)(C)OC(=O)N[C@@H](CCCNC(=N)N)C(=O)N[C@@H](Cc1c[nH]cn1)C(=O)N[C@@H](CCCNC(=N)N)C(=O)NCc1ccccc1 (Boc-Arg-His-Arg-NHBn) | inactive | > 1.8 | > 1.8 | 10 (≈ 15.2 µM) | > 1.8 | > 10 | > 1.8 | > 1.8 | > 10 | inactive | > 10 | > 10 | > 10 | > 10 | inactive | inactive | inactive | > 1.8 | Retention_time [7]: 16.41 min
4 | 0.73 (≈ 1.15 µM) | 1.25 (≈ 1.98 µM) | N=C(N)NCCC[C@H](NC(=O)[C@H](Cc1c[nH]c(-c2ccccc2)n1)NC(=O)[C@@H](N)CCCNC(=N)N)C(=O)NCc1ccccc1 | inactive | > 13.7 | > 13.7 | 1.25 (≈ 1.98 µM) | > 13.7 | > 10 | > 13.7 | > 13.7 | > 10 | inactive | > 10 | > 10 | > 10 | > 10 | inactive | inactive | inactive | > 13.7 | –
5 | – | 1.25 (≈ 1.35 µM) | C[C@@H]1[C@H](O)[C@@H](C)/C=C/C=C/C=C/C=C/C=C/C=C/C=C/[C@H](O[C@@H]2O[C@H](C)[C@@H](O)[C@H](N)[C@@H]2O)C[C@@H]2O[C@](O)(C[C@@H](O)C[C@@H](O)[C@H](O)CC[C@@H](O)C[C@@H](O)CC(=O)O[C@H]1C)C[C@H](O)[C@H]2C(=O)O [AMPHOTERICIN B] | – | – | – | 1.25 (≈ 1.35 µM) | – | – | – | – | – | – | – | – | – | – | – | – | – | – | –

Source: ChEMBL document CHEMBL3259662 (ACS Med Chem Lett, 2014)
